Values after ≈ are worked out from the molar mass of the structure shown.
Key:
Type in all cases: functional
Haemophilus influenzae = assay: In vitro Anti Bacterial Activity (MIC90) against 90% of tested clinical Isolates of Haemophilus Influenzae(21)
Outline: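 MIC90 over clinical isolates; MICs in Haemophilus Test Medium Base with Haemophilus Test Medium Supplement, inoculum 10⁴ cells/mL, 24–48 h at 37 °C.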

Staphylococcus aureus [1] = assay: In vitro Anti Bacterial Activity (MIC90) against 90% of tested clinical Isolates of Staphylococcus aureus MS (6)
Outline: (§1)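 Aerobic clinical isolates; MICs in Mueller Hinton 2 medium, inoculum 10⁴ cells/mL, incubated 24 h at 37 °C; MIC90 taken across isolates of each species.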

[2] = tested on: Staphylococcus epidermidis; assay: In vitro Anti Bacterial Activity (MIC90) against 90% of tested clinical Isolates of S. epidermidis(13); outline: as §1
Enterococcus faecalis [3] = assay: In vitro Anti Bacterial Activity (MIC90) against 90% of tested clinical Isolates of Enterococcus faecalis(47); outline: as §1
Clostridium perfringens = assay: In vitro Anti Bacterial Activity (MIC90) against 90% of tested clinical Isolates of Clostridium perfringens(27)
Outline: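 MIC90 over clinical isolates of this anaerobic species, taken from the MIC distribution. Anaerobes were tested on Wilkins-Chalgren agar with an inoculum of 10⁵ cells/mL and incubated 24–48 h at 37 °C.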

Streptococcus pneumoniae = assay: In Vitro Anti Bacterial Activity (MIC90) against 90% of tested clinical Isolates of Streptococcus pneumoniae (23)
Bacteroides fragilis = assay: In vitro Anti Bacterial Activity (MIC90) against 90% of tested clinical Isolates of Bacteroides fragilis(15)
Outline: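 MIC90 over clinical anaerobe isolates; MICs in Wilkins-Chalgren agar, inoculum 10⁵ cells/mL, 24–48 h at 37 °C.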

Enterococcus faecium = assay: In vitro Anti Bacterial Activity (MIC90) against 90% of tested clinical Isolates of Enterococcus faecium(47); outline: as §1
Yersinia sp. = assay: In Vitro Anti Bacterial Activity (MIC90) against 90% of tested clinical Isolates of Yersinia species(20); conditions: Yersinia sp. (in: enterobacteria)
Staphylococcus aureus [4] = assay: In vitro Anti Bacterial Activity (MIC90) against 90% of tested clinical Isolates of Staphylococcus aureus MV (20)
Streptococcus agalactiae = assay: In vitro Anti Bacterial Activity (MIC90) against 90% of tested clinical Isolates of Streptococcus agalactiaeB(21)
Streptococcus pyogenes = assay: In vitro Anti Bacterial Activity (MIC90) against 90% of tested clinical Isolates of Streptococcus pyogenes(31)
Klebsiella pneumoniae = assay: In Vitro Anti Bacterial Activity (MIC90) against 90% of tested clinical Isolates of Klebsiella pneumoniae(20)
Outline: (§2)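 Over 500 clinical isolates tested in total; the line gives the isolate count. MIC90 for aerobes by dilution in Mueller Hinton 2 medium, inoculum 10⁴ cells/mL, incubated 24 h at 37 °C.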

Listeria monocytogenes = assay: In vitro Anti Bacterial Activity (MIC90) against 90% of tested clinical Isolates of Listeria monocytogenes (20)
Moraxella catarrhalis = assay: In vitro Anti Bacterial Activity (MIC90) against 90% of tested clinical Isolates of Branhamella catarrhalis(27)
Aeromonas = assay: In vitro 90% of tested clinical Isolates of Aeromonas species(21); outline: as §2
Pseudomonas aeruginosa [5] = assay: In Vitro antibacterial activity against (Pa) hyperpermeable Pseudomonas aeruginosa […] strain
Outline: (§3)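 Panel of standard ATCC strains plus modified strains: methicillin-resistant, hyperpermeable, β-lactamase-producing (TEM1, TEM2, SHV) and β-lactamase-lacking. MIC determined in Mueller Hinton 2 medium, inoculum 10⁴ cells/mL, incubated 24 h at 37 °C.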

Staphylococcus aureus [6] = assay: In vitro antibacterial activity against Sa(II) Staphylococcus aureus ATCC 25923; outline: as §3
Staphylococcus aureus [7] = assay: In vitro antibacterial activity against Sa(I) Staphylococcus aureus ATCC 29213
Outline: (§4)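 MIC was determined in Mueller Hinton 2 medium with an inoculum of 10⁴ cells/mL and incubation for 24 h at 37 °C. Strains: Sa(I) is S. aureus ATCC 29213; Sa MR(I) is a heterogeneous methicillin-resistant S. aureus; Sa MR(II) is a homogeneous methicillin-resistant S. aureus.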

Pseudomonas aeruginosa [8] = assay: In Vitro antibacterial activity against(Pa) Pseudomonas aeruginosa ATCC 27853; outline: as §3
Enterococcus faecalis [9] = assay: In Vitro antibacterial activity against (Ef) Enterococcus faecalis ATCC 29212; outline: as §3
Escherichia coli [10] = assay: In Vitro antibacterial activity against (Ec TEM2) Escherichia coli […] strain; outline: as §3
Staphylococcus aureus [11] = assay: In vitro antibacterial activity against Sa MR(I) heterogeneous methicillin resistant Staphylococcus aureus; outline: as §4
Staphylococcus aureus [12] = assay: In vitro antibacterial activity against Sa MR(II) homogeneous methicillin resistant Staphylococcus aureus; outline: as §4
Escherichia coli [13] = assay: In Vitro antibacterial activity against (Ec SHV) Escherichia coli […] strain; outline: as §3
Escherichia coli [14] = assay: In Vitro antibacterial activity against (Ec TEM1) Escherichia coli […] strain; outline: as §3
Escherichia coli [15] = assay: In Vitro antibacterial activity against (Ec DC2) hyperpermeable Escherichia coli strain; outline: as §3
Escherichia coli [16] = assay: In Vitro antibacterial activity against (Ec) Escherichia coli ATCC 25922; outline: as §3
Escherichia coli [17] = assay: In Vitro antibacterial activity against (Ec L) Escherichia coli […] strain; outline: as §3
Pseudomonas aeruginosa [18] = assay: In Vitro antibacterial activity against (Pa G242) hyperpermeable Pseudomonas aeruginosa strain; outline: as §3

`CC1(C)S[C@@H]2[C@H](NC(=O)[C@H](N)c3ccc(O)cc3)C(=O)N2[C@H]1C(=O)O` [AMOXICILLIN] gave an MIC90 (Haemophilus influenzae) of 1 µg/mL (≈ 2.74 µM), an MIC90 (Staphylococcus aureus [1]) of 1 µg/mL (≈ 2.74 µM) and an MIC90 [2] of 4 µg/mL (≈ 10.9 µM). It also gave an MIC90 (Enterococcus faecalis [3]) of 0.5 µg/mL (≈ 1.37 µM), an MIC90 (Clostridium perfringens) of 0.06 µg/mL (≈ 0.164 µM) and an MIC90 (Streptococcus pneumoniae) of 0.015 µg/mL (≈ 0.041 µM). It also gave an MIC90 (Bacteroides fragilis) of 32 µg/mL (≈ 87.6 µM), an MIC90 (Enterococcus faecium) of 32 µg/mL (≈ 87.6 µM) and an MIC90 (Yersinia sp.) of over 64 µg/mL. It also gave an MIC90 (Staphylococcus aureus [4]) of 32 µg/mL (≈ 87.6 µM), an MIC90 (Streptococcus agalactiae) of 0.06 µg/mL (≈ 0.164 µM) and an MIC90 (Streptococcus pyogenes) of 0.015 µg/mL (≈ 0.041 µM). For the same molecule, the MIC90 (Klebsiella pneumoniae) was over 64 µg/mL, the MIC90 (Listeria monocytogenes) was 0.5 µg/mL (≈ 1.37 µM) and the MIC90 (Moraxella catarrhalis) was 2 µg/mL (≈ 5.47 µM). It also gave an MIC90 (Aeromonas) of over 32 µg/mL.
`C[C@@H](O)[C@H]1C(=O)N2C(C(=O)O)=C(CSC(=S)N(C)CC(N)=O)S[C@H]12` showed an MIC (Pseudomonas aeruginosa [5]) of 4 µg/mL (≈ 10.2 µM), an MIC (Staphylococcus aureus [6]) of 0.12 µg/mL (≈ 0.307 µM) and an MIC (Staphylococcus aureus [7]) of 0.12 µg/mL (≈ 0.307 µM). The MIC (Pseudomonas aeruginosa [8]) was over 64 µg/mL, the MIC (Enterococcus faecalis [9]) was 8 µg/mL (≈ 20.4 µM) and the MIC (Escherichia coli [10]) was 8 µg/mL (≈ 20.4 µM). It also gave an MIC (Staphylococcus aureus [11]) of 0.03 µg/mL (≈ 0.0766 µM), an MIC (Staphylococcus aureus [12]) of 2 µg/mL (≈ 5.11 µM) and an MIC (Escherichia coli [13]) of 16 µg/mL (≈ 40.9 µM). The MIC (Escherichia coli [14]) was 8 µg/mL (≈ 20.4 µM), the MIC (Escherichia coli [15]) was 0.5 µg/mL (≈ 1.28 µM) and the MIC (Escherichia coli [16]) was 8 µg/mL (≈ 20.4 µM). The MIC (Escherichia coli [17]) was 16 µg/mL (≈ 40.9 µM) and the MIC (Pseudomonas aeruginosa [18]) was 8 µg/mL (≈ 20.4 µM).

— ChEMBL document CHEMBL1128718, “2-Substituted penems with amino acid-related side chains: synthesis and antibacterial activity of a new series of beta-lactam antibiotics” (1995)
